Reference: PubChem BioAssay AID651876 (Broad Institute, 2012)
Several values for one entry are separate records, joined by “and”; a condition that tells them apart may be missing. Equal values may be shown once. Activity calls are given as the source filed them.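 The calls were made as follows: active = inhibition above 20% at 50 µM; inactive = the rest.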

Biological target: Kelch-like ECH-associated protein 1 (Homo sapiens) (UniProt Q14145)
Assay: competitive SPR blockade of Keap1/Nrf2 binding – biophysical, dry powder, orthogonal assay for Keap1-Nrf2 interaction inhibitor project, confirmation (AID 651876)
Details: Keap1 Kelch binding to Nrf2 peptide, stronger effect = higher value
In short: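 Test system: Keap1 Kelch domain, biochemical. Quantity: 40 nM Kelch domain. Also added: biotinylated 16mer Nrf2 peptide captured on streptavidin CM5 surface. Doses: compound at 5 or 50 µM. Times: room-temperature preincubation, 25 °C binding. Signal: Double-referenced surface plasmon resonance, initial association-phase slopes. Measure: % inhibition via free Kelch domain fraction.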

Kelch-like ECH-associated protein 1 (Homo sapiens), sequence (Q14145 whole entry, looked up): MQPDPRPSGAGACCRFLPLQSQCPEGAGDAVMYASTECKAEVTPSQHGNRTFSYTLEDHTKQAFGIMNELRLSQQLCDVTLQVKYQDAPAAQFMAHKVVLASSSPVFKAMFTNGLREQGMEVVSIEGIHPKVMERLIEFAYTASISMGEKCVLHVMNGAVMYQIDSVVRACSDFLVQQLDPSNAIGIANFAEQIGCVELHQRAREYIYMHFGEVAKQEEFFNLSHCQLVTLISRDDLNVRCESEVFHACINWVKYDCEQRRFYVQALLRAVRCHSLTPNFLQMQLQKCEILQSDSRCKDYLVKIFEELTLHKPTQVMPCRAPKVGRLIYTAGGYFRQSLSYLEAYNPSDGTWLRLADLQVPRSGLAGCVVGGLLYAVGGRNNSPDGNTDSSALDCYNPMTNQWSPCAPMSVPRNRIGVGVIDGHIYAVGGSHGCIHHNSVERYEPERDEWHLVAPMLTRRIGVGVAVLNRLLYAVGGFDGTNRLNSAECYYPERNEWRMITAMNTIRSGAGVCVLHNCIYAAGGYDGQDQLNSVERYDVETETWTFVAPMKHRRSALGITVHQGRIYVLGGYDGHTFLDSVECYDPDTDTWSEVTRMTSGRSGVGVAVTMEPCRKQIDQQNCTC

| Structure (SMILES) | inhibition (at 50 µM) | inhibition (inhibition, at 5 µM) |
| --- | --- | --- |
| Cc1ccc(S(=O)(=O)NNc2nc(N3CC(O)CC3C(=O)O)nc3ccccc23)cc1 (stereo unspecified) | -0.9% (inactive) | -1.1% |
| Cc1cc(C)c(S(=O)(=O)Nc2nc(C(C(=O)OC(C)C)C(=O)C(F)(F)F)nc3ccccc23)c(C)c1 (stereo unspecified) | 1.9% (inactive) | -4.5% |
| O=C(O)C1CCCCC1C(=O)N1CCc2ccccc2C1CN1C(=O)[C@H]2CCCC[C@H]2C1=O (stereo partly specified) | 65.5% | 19.1% |
| O=C(O)c1ccccc1C(=O)N1CCc2ccccc2C1CN1C(=O)c2ccccc2C1=O (stereo unspecified) | 9.9% (inactive) | 1.9% |
| O=C(O)[C@H]1CCCC[C@H]1C(=O)N1CCc2ccccc2[C@H]1CNc1nc(Cl)nc2ccccc12 | 3.7% (inactive) | -1.3% |
| Cc1ccc(S(=O)(=O)NC(=O)[C@@H]2c3ccccc3CCN2C(=O)[C@@H]2CCCC[C@@H]2C(=O)O)cc1 |  | 0.2% and -3.9% |
| CC(C)CNc1nc(NS(=O)(=O)c2ccccc2)c2ccccc2n1 | 3.3% (inactive) | 1% |
| Cc1ccccc1S(=O)(=O)Nc1cc(C(C(=O)OC(C)C)C(=O)C(F)(F)F)c(O)c2ccccc12 (stereo unspecified) | 86.4% | 49.5% |
| O=C(O)[C@H]1CCCC[C@H]1C(=O)N1CCc2ccccc2[C@H]1CNS(=O)(=O)c1ccc([N+](=O)[O-])cc1 | 26.7% | 4% |
| Cc1ccc(S(=O)(=O)NC2=CC(=N[C@@H](C)C(=O)OC(C)(C)C)C(=O)c3ccccc32)c(C)c1 | 10.5% (inactive) | -5.37% |
| O=C(O)C1CCCCC1C(=O)N1CCc2ccccc2C1CN1C(=O)c2ccccc2S1(=O)=O (stereo unspecified) | 68.1% | 18.5% |
| Cc1ccc(S(=O)(=O)NC[C@@H]2c3ccccc3CCN2C(=O)[C@@H]2CCCC[C@@H]2C(=O)O)c(C)c1 | 17.1% (inactive) | 0.1% |
| O=C(O)C1CCCCC1C(=O)Nc1ccccc1CN1C(=O)c2ccccc2C1=O (stereo unspecified) | 5.5% (inactive) | 3.8% |
| O=C(O)C1CCCCC1C(=O)N1CCc2ccccc2[C@H]1C(=O)NC12CC3CC(CC(C3)C1)C2 (stereo partly specified) | -0.6% (inactive) | -11.6% |
| O=C(O)[C@H]1CCCC[C@H]1C(=O)N1CCc2ccccc2[C@H]1CNS(=O)(=O)c1ccccc1 | 12.9% (inactive) | -3.1% |
| O=C(O)[C@H]1CCCC[C@H]1C(=O)N1CCc2ccccc2C1CCN1C(=O)c2ccccc2C1=O (stereo partly specified) | 8.8% (inactive) and 2.3% (inactive) | -2.2% and 0.5% |
| Cc1ccc(S(=O)(=O)Nc2cc(C(C(=O)OC(C)C)C(=O)C(F)(F)F)c(O)c3ccccc23)cc1 (stereo unspecified) | 80.3% | 30.2% |
| O=C(O)C1CCCCC1C(=O)N1CCCCC1CN1C(=O)c2ccccc2C1=O (stereo unspecified) | 13.5% (inactive) | 0.4% |
| CCOC(=O)C(C(=O)OCC)c1nc(NS(=O)(=O)c2c(C)cc(C)cc2C)c2ccccc2n1 | -2.5% (inactive) | -6% |
| O=C(Cc1ccccc1)NC[C@@H]1c2ccccc2CCN1C(=O)[C@@H]1CCCC[C@@H]1C(=O)O | 36.9% | 7% |
| O=C(NCCCN1CCOCC1)c1ccccc1C(=O)NC[C@@H]1c2ccccc2CCN1C(=O)C1CCCCC1C(=O)O (stereo partly specified) | 43.8% | 6.9% |

| Structure (SMILES) | inhibition (at 50 µM) | inhibition (inhibition, at 5 µM) |
| --- | --- | --- |
| O=C(O)C1CCCCC1C(=O)N1CCc2ccccc2C1CN1Cc2ccccc2C1=O (stereo unspecified) | 77.7% | 27.7% |
| COc1ccc(CCN=C2C=C(NS(=O)(=O)c3c(C)cc(C)cc3C)c3ccccc3C2=O)cc1 | 8% (inactive) | 0% |
| CCOC(=O)C(C(=O)OCC)c1cc(CN2C(=O)c3ccccc3C2=O)c2ccccc2n1 | 8.32% (inactive) | 11.9% |
| O=C(O)C1CCCCC1C(=O)N1CCc2ccccc2C1CN1C(=O)Cc2ccccc2C1=O (stereo unspecified) | 77% | 36.6% |
| CC(=O)Nc1cc(NS(=O)(=O)c2c(C)cc(C)cc2C)c2ccccc2c1O | 13.9% (inactive) | 9.6% |
| O=C(Oc1cc(CN2C(=O)c3ccccc3C2=O)c2ccccc2[n+]1[O-])c1cccc(Cl)c1 | 7.85% (inactive) | -2.91% |
| Cc1cc(C)c(S(=O)(=O)Nc2cc(C(C(=O)OC(C)C)C(=O)C(F)(F)F)c(O)c3ccccc23)c(C)c1 (stereo unspecified) | 105% | 79.7% |
| O=C(O)[C@@H]1CCCN1C(=O)N1CCc2ccccc2[C@H]1CN1C(=O)c2ccccc2C1=O | 30.3% | 1.7% |
| CCOC(=O)Cc1nc(NS(=O)(=O)c2c(C)cc(C)cc2C)c2ccccc2n1 | 4.3% (inactive) | 5.5% |
| O=C(O)CC(=O)N1CCc2ccccc2C1CN1C(=O)c2ccccc2C1=O (stereo unspecified) | 2.1% (inactive) | -2.4% |
| COC(=O)[C@H]1CCCC[C@H]1C(=O)N1CCc2ccccc2[C@H]1CN1C(=O)c2ccccc2C1=O | 1.6% (inactive) | -0.6% |
| CCOC(=O)C(C(=O)OCC)c1cc(CNS(=O)(=O)c2ccc(C)cc2C)c2ccccc2n1 | 4.8% (inactive) | 3.9% |
| O=S(=O)(Nc1nc(NCC2CCCCC2)nc2ccccc12)c1ccccc1 | 7% (inactive) | -1.7% |
| O=C(O)CCC(=O)N1CCc2ccccc2C1CN1C(=O)c2ccccc2C1=O (stereo unspecified) | 11.4% (inactive) | -2.3% |
| COC(=O)CNc1nc(NS(=O)(=O)c2c(C)cc(C)cc2C)c2ccccc2n1 | 8.5% (inactive) | 1.1% |
| COc1ccccc1CCNC(=O)[C@@H]1c2ccccc2CCN1C(=O)C1CCCCC1C(=O)O (stereo partly specified) | -4.2% (inactive) and -2.2% (inactive) | -12.8% and -7.2% |
| O=C(O)C1CCCCC1C(=O)N1CCc2ccccc2[C@H]1C(=O)NCCc1ccccc1 (stereo partly specified) | -3.7% (inactive) | -5.5% |
| O=C(NC[C@@H]1c2ccccc2CCN1C(=O)[C@@H]1CCCC[C@@H]1C(=O)O)c1ccccc1 | -3.5% (inactive) | 1.5% |
| O=C(O)C1CCCCC1C(=O)N1CCc2ccccc2C1c1ccccc1 (stereo unspecified) | 3.2% (inactive) | -2% |
| O=C(NC[C@@H]1c2ccccc2CCN1C(=O)[C@@H]1CCCC[C@@H]1C(=O)O)c1ccccc1CO | 39.3% | 7.3% |
